Tested on: MS2 coat protein
Test: apparent Kd, MS2 coat protein; higher = weaker binding; RNA-MaP array; FMN 200 µM where present
In short: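 Stalled E. coli RNA polymerase transcribed each design on Illumina sequencing-chip clusters. The clusters were titrated with SNAP-549-labelled MS2 coat protein, starting at 0.7 or 1.5 nM and doubling up to 3 µM, first without ligand and then with constant ligand, in 100 mM Tris-HCl pH 7.5, 80 mM KCl, 4 mM MgCl2, BSA, DTT, yeast tRNA and Tween-20. Green signal was normalised to red-channel RNA signal and to the control-cluster median Fmax. The apparent Kd is the median of filtered binding-curve fits made for each cluster.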

[1] = designed as: OFF switch for flavin mononucleotide, no ligand
[2] = ligand present: flavin mononucleotide, designed as: OFF switch for flavin mononucleotide
[3] = designed as: ON switch for flavin mononucleotide, no ligand
[4] = ligand present: flavin mononucleotide, designed as: ON switch for flavin mononucleotide

Row | Sequence | apparent Kd [1] | apparent Kd [2] | apparent Kd [3] | apparent Kd [4]
1 | UGACUAGUAAUGUAUCGAAAGAUCACAUGAGGAUCACCCAUGUAGGAUAUGAGCAGAAAAUCUGCUCAGAAGGACAUGCUAGUC | 5.9 nM | 7.36 nM |  | 
2 | AAGCGAGGGACAGGAUAUGCGGCGGAACUCGCCGCAGAAGGGUCGACAUGAGGAUCACCCAUGUCCUUACGCUCCAAGUAGUGG |  |  | 131 nM | 425 nM
3 | GGAGGAGGAGUGAGGAUAUGGUGGUGGAAACACCACCAGAAGGCACAUGAGGAUCACCCAUGUGAAGAAGAGAA | 18.9 nM | 24.9 nM |  | 
4 | GCAUGGUGAGGAUAUGCAGAAGGGCAACGGUCAUCAUGACUACAUGAGGAUCACCCAUGUAGAAGGCACACAUG | 44.3 nM | 54.8 nM |  | 
5 | AAAAACAGAGGAUAUACAAAAUGAUGACGAAAGUCAUCAAAACAUGAGGAUCACCCAUGUAGAAGGCUGAAAAA | 25.9 nM | 22.9 nM |  | 
6 | AAAAGGUUAGGAUAUGCGUGGAAAAAGUGUAUCUAAAAAAAACAUGAGGAUCACCCAUGUAGAAGGGACUUAAA | 45.3 nM | 44 nM |  | 
7 | CCAGAGUGAGGAUAUGCAUAAAGGUGCUGUCCCGUGGCUUGACAUGAGGAUCACCCAUGUAGAAGGUGCGUUGU | 48.7 nM | 40.3 nM |  | 
8 | AACACACAUGAGGAUCACCCAUGUAAAAUUUAGCAAGGAUAUGGGUGCCGUAAUCGGUUACCAGAAGGUGCCUCAC |  |  | 103 nM | 59.8 nM
9 | ACGCGUUGGGAGAAGGUACAUUAAAUUAGUUACACAUGAGGAUCACCCAUGUAAGGAUAUCCCAUCGUGUAAUAUUAUACAGCA | 9.76 nM | 9.62 nM |  | 
10 | CUUGUGUUAGGAUAUGCGCCCUGAAGUGGAAGGGCCAGAGAGCAGAAGGGACAUGAGGAUCACCCAUGUGUGAC | 79.7 nM | 125 nM |  | 
11 | UAUGUGACACAGAAGGCCAGUCACAUGAGGAUCACCCAUGUAGUAAAGUGGAGGAUAUGUGUGCCUAGCAACUUACUAGCAAGA |  |  | 107 nM | 9.61 nM
12 | GUAGUACAUGAGGAUCACCCAUGUGUAGAAGCAUGAGGAUAUGUCAGUCCAUGAAAAACGAUAGAAGGCAUGGUGA |  |  | 178 nM | 176 nM
13 | ACCAUUUACUAAUUAUCUAUACAUGAGGAUCACCCAUGUUAAGAGGAUAUCAUCGUGAAACGCGAUGAGAAGGCUUAGCAUUCG | 55.2 nM | 172 nM |  | 
14 | GCAUCCUGGUAGAAGGGACAUCGGCUGGUAAGCAUCAUCUCCUUCUCACAUGAGGAUCACCCAUGUCAGGAUAUACCAGGACGC | 12.3 nM | 42.1 nM |  | 
15 | GCAGACGUAGUGAGGAUAUGCUCUACCUCGGUAGAGCAGAAGGCACAUGAGGAUCACCCAUGUGGUUCCUCUGC | 19.1 nM | 80.9 nM |  | 
16 | UCAUAACAUGAGGAUCACCCAUGUCAGGAUAUGAUACUAUGUACUUCGGUACAUAGUAUCAGAAGGGACAUGCU | 121 nM | 18.6 nM |  | 
17 | UCCUACAUGGGAGGAUAUGGGAAGAUACAUGAGGAUCACCCAUGUUUAAGAAUGCCGAGAGGCAACUAGAAGGCCCAUGUAGGU |  |  | 876 nM | 54.4 nM
18 | UUUUACCGAGGAUAUACAUUUUUUUUAUUAUCCUCAUUAUUACAUGAGGAUCACCCAUGUAGAAGGCGGAUUUU | 52.9 nM | 112 nM |  | 
19 | AAGUCGCACCAGAAGGGUCAACCAAUAAAUUAGACAGGAUAUGGGCGAUAUGUAUGUCGCGACAUGAGGAUCACCCAUGUCCGG |  |  | 17.7 nM | 6.08 nM
20 | UUGGACGUCGUAGGAUAUGUACGAUAUUCCUACAUGAGGAUCACCCAUGUUGACAUGGAAGAAGGACAGAAGGACGAUGUCCAU |  |  | 5.5 nM | 4.87 nM
21 | ACGGCUAACCCAGUUUAGAUCUCAAGAAGGGUACACUGGGCAAGGUACAUGAGGAUCACCCAUGUACAGGAUAUUGAGAUGAGA | 12.1 nM | 34.1 nM |  | 
22 | AAAAGCUAAGGAUAUACAUGAGGAUCACCCAUGUACACCGGUACGGGUGCGAACUCCUGUAGAAGGUGGGAUAA | 148 nM | 159 nM |  | 
23 | GGACGUUACAUCUACAUGAGGAUCACCCAUGUCUCUUGAGAUGAGGAUAUGUAUACGAAUCGUUUAUAGAAGGCAUGUACGUCC |  |  | 39.8 nM | 46.4 nM

Source: the EternaBench riboswitch data
